The values that follow come from ChEMBL document CHEMBL1177639, “Synthesis and biological evaluation of 5-substituted and 4,5-disubstituted-2-arylamino oxazole TRPV1 antagonists” (Bioorg Med Chem, 2010).

pIC50: −log10 of the molar value.

The nature of data set [1]: Ratio of drug level in brain to plasma in rat at 10 umol/kg, iv and po. It counts as ADME, organism-based. To be noted: read-out: BPR.
In data set [2] the target is Transient receptor potential cation channel subfamily V member 1 (Homo sapiens, UniProt Q8NER1). The data set can be described thus: Antagonist activity at human recombinant TRPV1 receptor expressed in human 1321 cells assessed as inhibition of capsaicin-induced in intracellular calcium levels by FLIPR assay. The class given is functional, cell-based. A general note: Calcium assays in cells follow changes in intracellular calcium, usually with a dye or a luminescent sensor.
Transient receptor potential cation channel subfamily V member 1, sequence (Q8NER1 whole entry): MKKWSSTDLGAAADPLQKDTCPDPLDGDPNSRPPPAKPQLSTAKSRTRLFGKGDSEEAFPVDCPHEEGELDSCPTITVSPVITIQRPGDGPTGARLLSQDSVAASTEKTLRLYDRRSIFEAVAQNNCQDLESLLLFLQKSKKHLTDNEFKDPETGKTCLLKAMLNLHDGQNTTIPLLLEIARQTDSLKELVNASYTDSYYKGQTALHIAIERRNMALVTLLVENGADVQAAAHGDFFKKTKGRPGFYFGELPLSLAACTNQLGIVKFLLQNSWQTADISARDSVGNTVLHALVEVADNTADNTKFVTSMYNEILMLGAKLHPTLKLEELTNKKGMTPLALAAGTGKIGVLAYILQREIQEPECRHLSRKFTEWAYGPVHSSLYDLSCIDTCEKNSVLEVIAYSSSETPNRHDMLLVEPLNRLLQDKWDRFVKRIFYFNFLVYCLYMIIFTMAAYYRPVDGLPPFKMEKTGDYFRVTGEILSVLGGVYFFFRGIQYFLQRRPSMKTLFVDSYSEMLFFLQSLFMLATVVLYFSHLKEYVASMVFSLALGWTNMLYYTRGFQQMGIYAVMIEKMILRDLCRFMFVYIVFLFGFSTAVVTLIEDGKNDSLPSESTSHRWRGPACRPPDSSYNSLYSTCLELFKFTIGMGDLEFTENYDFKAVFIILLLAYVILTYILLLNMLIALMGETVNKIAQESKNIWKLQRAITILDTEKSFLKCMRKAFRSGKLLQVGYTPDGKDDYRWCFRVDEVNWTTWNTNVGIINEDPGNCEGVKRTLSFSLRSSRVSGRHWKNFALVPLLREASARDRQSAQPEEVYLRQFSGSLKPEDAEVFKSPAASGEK

The subject of a further data set is Canis familiaris. The data set can be described thus: Cardiotoxicity in anesthetized dog assessed as effect on hemodynamics at 57 times Cmax concentration. To be noted: in vivo.
Data set [3] in a line: Bioavailability in rat at 10 umol/kg, po. It counts as ADME, organism-based. To be noted: in vivo. Summed up:
(§1)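 Rat pharmacokinetics after 10 µmol/kg dosing, three animals per group for each of the iv and oral routes. Parameters reported are Vb (iv), CLp, t1/2 (iv), oral Cmax and oral bioavailability.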

In data set [4] the target is Transient receptor potential cation channel subfamily V member 4 (Homo sapiens, UniProt Q9HBA0). The data set can be described thus: Antagonist activity at human TRPV4 receptor. It counts as functional.
Transient receptor potential cation channel subfamily V member 4, sequence (Q9HBA0 whole entry): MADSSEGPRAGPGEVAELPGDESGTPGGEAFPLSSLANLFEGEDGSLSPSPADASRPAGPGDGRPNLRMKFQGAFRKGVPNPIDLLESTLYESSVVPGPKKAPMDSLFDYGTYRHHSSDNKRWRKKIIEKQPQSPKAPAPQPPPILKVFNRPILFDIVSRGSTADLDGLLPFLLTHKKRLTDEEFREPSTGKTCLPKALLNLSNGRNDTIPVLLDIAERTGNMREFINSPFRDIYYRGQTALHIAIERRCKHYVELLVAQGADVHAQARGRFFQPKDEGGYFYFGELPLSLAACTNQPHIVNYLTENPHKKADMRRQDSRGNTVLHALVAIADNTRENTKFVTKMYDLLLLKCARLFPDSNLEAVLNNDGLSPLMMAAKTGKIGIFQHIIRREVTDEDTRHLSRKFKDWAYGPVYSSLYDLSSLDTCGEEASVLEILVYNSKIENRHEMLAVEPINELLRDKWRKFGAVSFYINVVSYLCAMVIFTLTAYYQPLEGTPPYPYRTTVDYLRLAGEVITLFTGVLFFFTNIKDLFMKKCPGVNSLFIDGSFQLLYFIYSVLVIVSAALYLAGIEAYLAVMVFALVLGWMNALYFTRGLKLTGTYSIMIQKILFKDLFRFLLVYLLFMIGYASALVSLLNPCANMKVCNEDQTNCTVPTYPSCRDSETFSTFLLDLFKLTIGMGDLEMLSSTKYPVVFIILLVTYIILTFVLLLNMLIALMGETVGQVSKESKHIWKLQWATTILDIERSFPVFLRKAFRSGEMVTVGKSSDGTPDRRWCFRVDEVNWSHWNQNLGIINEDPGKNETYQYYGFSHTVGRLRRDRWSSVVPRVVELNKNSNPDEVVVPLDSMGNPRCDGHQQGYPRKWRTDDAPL
For data set [5], the system named is Rattus norvegicus. The data set can be described thus: Analgesic activity against carrageenan-induced thermal hyperalgesia in Sprague-Dawley rat assessed as paw withdrawal latency at 10 umol/kg, po by hotbox assay. It counts as functional.
The target in data set [6] is Transient receptor potential cation channel subfamily M member 8 (Homo sapiens, UniProt Q7Z2W7). The data set can be described thus: Antagonist activity at human TRPM8 receptor. The class given is functional.
Transient receptor potential cation channel subfamily M member 8, sequence (Q7Z2W7 whole entry): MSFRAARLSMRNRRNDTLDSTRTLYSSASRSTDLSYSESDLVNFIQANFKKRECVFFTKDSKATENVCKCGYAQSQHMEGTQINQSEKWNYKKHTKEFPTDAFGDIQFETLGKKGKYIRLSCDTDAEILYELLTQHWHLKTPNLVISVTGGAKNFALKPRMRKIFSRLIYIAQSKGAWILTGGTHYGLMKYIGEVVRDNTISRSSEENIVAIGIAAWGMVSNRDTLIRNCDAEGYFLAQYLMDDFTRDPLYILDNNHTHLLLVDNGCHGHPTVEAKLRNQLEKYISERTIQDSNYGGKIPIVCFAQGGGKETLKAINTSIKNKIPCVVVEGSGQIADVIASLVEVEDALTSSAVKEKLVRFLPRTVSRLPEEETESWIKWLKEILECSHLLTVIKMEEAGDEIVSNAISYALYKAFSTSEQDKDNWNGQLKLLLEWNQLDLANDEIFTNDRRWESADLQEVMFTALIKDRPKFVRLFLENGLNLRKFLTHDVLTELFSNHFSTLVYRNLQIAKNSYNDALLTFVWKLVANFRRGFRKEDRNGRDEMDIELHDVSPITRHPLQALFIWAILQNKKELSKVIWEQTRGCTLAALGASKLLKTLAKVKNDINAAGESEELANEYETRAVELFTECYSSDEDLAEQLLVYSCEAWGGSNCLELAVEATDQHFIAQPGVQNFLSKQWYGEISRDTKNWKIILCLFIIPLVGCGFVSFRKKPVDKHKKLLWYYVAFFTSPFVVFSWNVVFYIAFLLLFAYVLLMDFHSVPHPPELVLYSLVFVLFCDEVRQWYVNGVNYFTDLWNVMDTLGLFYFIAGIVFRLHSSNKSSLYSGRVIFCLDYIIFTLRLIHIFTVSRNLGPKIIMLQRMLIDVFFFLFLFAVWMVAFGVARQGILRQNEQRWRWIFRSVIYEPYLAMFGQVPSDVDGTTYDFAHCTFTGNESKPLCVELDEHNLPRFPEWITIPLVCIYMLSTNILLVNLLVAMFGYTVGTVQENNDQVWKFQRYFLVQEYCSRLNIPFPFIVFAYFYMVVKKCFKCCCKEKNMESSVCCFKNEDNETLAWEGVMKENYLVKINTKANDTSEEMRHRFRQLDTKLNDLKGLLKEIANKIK
The test system of another data set is Salmonella typhimurium. The data set can be described thus: Mutagenic activity in Salmonella Typhimurium by Ames test. The class given is toxicity, organism-based. Conditions: salmonella enterica subsp. enterica serovar typhimurium. (The Ames test uses bacterial strains that need an amino acid and regain growth without it when mutated back.)
The target in data set [7] is T1, Transient receptor potential cation channel subfamily V member 2 (Rattus norvegicus, UniProt Q9WUD2).
T1 sequence (Q9WUD2 whole entry): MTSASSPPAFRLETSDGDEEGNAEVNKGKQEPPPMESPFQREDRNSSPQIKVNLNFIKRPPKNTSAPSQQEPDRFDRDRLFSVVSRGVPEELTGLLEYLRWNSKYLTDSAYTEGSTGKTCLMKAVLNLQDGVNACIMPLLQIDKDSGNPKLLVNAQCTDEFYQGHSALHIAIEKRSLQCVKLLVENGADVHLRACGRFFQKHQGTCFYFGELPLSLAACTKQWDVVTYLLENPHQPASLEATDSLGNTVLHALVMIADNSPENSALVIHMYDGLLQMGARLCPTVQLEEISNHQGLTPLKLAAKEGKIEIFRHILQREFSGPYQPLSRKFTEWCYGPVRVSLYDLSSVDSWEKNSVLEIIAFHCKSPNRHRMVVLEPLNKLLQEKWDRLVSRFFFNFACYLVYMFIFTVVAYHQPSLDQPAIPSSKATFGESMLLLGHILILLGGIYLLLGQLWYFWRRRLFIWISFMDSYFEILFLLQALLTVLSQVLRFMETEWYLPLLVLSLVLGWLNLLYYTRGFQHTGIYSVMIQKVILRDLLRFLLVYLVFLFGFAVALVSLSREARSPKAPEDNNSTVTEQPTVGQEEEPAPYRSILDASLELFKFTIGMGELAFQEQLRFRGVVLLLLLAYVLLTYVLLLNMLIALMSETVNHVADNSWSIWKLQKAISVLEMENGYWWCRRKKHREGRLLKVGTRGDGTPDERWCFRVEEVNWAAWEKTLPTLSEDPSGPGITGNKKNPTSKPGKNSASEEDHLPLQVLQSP
The data set can be described thus: Antagonist activity at rat TRPV2 receptor. The class given is functional.

In data set [8] the test system is Rattus norvegicus. The data set can be described thus: Analgesic activity in po dosed rat osteoarthritis model. The class given is functional.
Data set [9] in a line: Plasma clearance in rat at 10 umol/kg, iv and po. It counts as ADME, organism-based. Summed up: as §1
Data set [10] has as its target Voltage-gated inwardly rectifying potassium channel KCNH2 (Homo sapiens, UniProt Q12809). Description: Inhibition of human ERG.
A short description of data set [11]: Terminal phase volume of distribution […] in rat at 10 umol/kg, iv. To be noted: in vivo, read-out: Vbeta. It counts as ADME, organism-based. In outline:
as §1

The nature of data set [12]: Half life in rat at 10 umol/kg, iv. The class given is ADME, organism-based. To be noted: in vivo. In outline:
as §1

Data set [13] is described as follows: Inhibition of human cytochrom P450. The class given is ADME.
The target in data set [14] is T2, Transient receptor potential cation channel subfamily V member 3 (Homo sapiens, UniProt Q8NET8).
T2 sequence (Q8NET8 whole entry): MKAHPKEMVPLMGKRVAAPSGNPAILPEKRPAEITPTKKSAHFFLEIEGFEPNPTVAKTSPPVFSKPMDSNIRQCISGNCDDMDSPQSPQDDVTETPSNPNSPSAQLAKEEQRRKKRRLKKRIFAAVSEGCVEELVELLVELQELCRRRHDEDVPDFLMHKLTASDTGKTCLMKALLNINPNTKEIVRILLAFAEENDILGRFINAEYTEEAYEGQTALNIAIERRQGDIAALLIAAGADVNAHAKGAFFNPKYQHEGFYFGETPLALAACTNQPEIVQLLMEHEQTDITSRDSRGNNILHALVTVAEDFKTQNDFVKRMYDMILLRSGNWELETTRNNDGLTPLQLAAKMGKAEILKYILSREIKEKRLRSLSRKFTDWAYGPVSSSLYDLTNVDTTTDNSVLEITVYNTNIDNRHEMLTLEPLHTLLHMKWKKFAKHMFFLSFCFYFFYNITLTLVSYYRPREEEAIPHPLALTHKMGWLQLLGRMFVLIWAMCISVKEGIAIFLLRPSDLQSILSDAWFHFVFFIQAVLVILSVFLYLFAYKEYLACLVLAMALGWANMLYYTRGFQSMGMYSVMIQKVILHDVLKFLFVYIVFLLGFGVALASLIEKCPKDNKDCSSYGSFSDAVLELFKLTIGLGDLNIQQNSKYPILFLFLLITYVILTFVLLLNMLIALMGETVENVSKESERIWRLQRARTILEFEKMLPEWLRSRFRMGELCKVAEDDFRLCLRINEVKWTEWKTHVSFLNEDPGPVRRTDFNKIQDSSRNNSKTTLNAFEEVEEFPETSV
Description: Antagonist activity at human TRPV3 receptor. It counts as functional.

Data set [15] in a line: Cmax in rat at 10 umol/kg, po. The class given is ADME, organism-based. The arrangement: dose 10 umol/kg, route oral. To be noted: in vivo. Summed up: as §1

Voltage-gated inwardly rectifying potassium channel KCNH2, sequence (Q12809 whole entry): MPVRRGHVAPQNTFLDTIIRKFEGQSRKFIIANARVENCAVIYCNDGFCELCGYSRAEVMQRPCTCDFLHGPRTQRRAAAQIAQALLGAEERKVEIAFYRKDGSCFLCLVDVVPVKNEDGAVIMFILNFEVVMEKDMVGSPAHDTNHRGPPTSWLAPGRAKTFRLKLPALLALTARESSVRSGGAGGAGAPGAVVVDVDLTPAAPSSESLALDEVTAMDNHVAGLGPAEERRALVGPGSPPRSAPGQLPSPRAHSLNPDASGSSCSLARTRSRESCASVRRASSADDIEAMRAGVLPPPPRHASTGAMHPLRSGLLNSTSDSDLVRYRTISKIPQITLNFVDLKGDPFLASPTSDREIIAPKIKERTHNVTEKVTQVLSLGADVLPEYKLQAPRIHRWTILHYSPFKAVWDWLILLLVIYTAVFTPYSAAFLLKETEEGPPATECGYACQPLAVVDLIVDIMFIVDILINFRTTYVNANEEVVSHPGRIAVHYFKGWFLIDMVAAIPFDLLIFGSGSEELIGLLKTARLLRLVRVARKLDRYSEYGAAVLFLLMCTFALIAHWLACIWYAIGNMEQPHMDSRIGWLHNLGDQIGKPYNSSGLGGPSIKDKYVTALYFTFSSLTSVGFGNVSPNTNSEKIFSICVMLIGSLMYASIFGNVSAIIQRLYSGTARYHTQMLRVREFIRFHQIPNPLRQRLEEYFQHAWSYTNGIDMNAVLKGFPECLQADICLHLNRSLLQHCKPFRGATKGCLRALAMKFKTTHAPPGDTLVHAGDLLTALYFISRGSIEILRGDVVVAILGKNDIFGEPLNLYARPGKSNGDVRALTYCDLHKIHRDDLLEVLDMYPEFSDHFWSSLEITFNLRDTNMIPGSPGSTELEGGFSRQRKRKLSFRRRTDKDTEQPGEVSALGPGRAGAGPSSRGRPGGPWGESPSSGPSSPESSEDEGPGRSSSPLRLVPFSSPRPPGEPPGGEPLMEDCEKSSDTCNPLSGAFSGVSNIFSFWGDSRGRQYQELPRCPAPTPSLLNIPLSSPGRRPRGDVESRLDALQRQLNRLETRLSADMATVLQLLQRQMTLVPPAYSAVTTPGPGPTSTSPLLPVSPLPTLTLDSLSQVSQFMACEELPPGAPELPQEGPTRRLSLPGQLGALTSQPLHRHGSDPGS

On to `CCc1nc(Nc2cccc3c2CC(O)CC3)oc1-c1ccc(C(F)(F)F)cc1` (stereo unspecified), for which the Kp in data set [1] amounted to 3.7. Besides, the negative-log IC50 (pIC50) (commonly the IC50 on a negative log10 scale, so that one unit is a factor of ten) in data set [2] was 8.68.

Turning to `Cc1cccc(-c2cnc(Nc3cccc4c3CC(O)CC4)o2)c1` (stereo unspecified), the pIC50 in [2] is 6.80.

Take `COc1ccc(-c2cnc(Nc3cccc4c3CC(O)CC4)o2)cc1` (stereo unspecified): the pIC50 in [2] is 7.09.

For `OC1CCc2cccc(Nc3ncc(-c4ccc(Cl)cc4)o3)c2C1` (stereo unspecified), the negative-log IC50 (pIC50) in data set [2] is 7.82.

On to `CC(C)(C)c1ccc(-c2cnc(Nc3cccc4c3CC(O)CC4)o2)cc1` (stereo unspecified), for which the negative-log IC50 (pIC50) in data set [2] was 7.59.

For `COC1CCc2cccc(Nc3ncc(-c4ccc(C(F)(F)F)cc4)o3)c2C1` (stereo unspecified), in data set [2], the pIC50 is 6.82.

For the compound `FC(F)(F)c1ccc(-c2cnc(Nc3cccc4cnccc34)o2)cc1`, the pIC50 in data set [2] is 6.64.

In the case of `OC1CCc2cccc(Nc3nc(-c4ccccc4)co3)c2C1` (stereo unspecified), the negative logarithm of the IC50 (pIC50) in data set [2] is 6.06.

`OC1CCc2cccc(Nc3ncc(-c4ccccc4)o3)c2C1` (stereo unspecified): the pIC50 in [2] is 6.73.

`O=C1CCc2cccc(Nc3ncc(-c4ccc(C(F)(F)F)cc4)o3)c2C1`: the negative-log IC50 (pIC50) in data set [2] is 6.43.

As to `CN(c1ncc(-c2ccc(C(F)(F)F)cc2)o1)c1cccc2c1CC(O)CC2` (stereo unspecified), the pIC50 in data set [2] is 6.56.

Regarding `Cc1nc(Nc2cccc3c2C[C@H](O)CC3)oc1-c1ccc(C(F)(F)F)cc1`, the Activity entry in the data set with Canis familiaris is listed as “Non-toxic”; in the data set on Rattus norvegicus [5], 52%; in the data set on Salmonella typhimurium, “Non-toxic”. Besides, the bioavailability (in general, the share of a dose that reaches the circulation, judged against a reference dose that is usually intravenous) in [3] turned out to be 52%. Also, the pIC50 in data set [4] was under 4.00; in [6], 4.36; in data set [7], 4.43; in [14] it was under 4.00. It took a dose of 14 µmol/kg to reach the 50% effect level in the data set with Rattus norvegicus [8] (ED50). For the same compound, the Kp in data set [1] was 3. Further, the clearance in [9] was 20 mL/min/kg. The “inhibition (INH)” value in data set [10] and in data set [13] was “Not Active” in each case. Moreover, in [11], the Vd came out at 6.8 L/kg. Further, the half-life (commonly the time in which the quantity being followed falls by half) in data set [12] is 3.8 h. Further, the highest level in data set [15] (Cmax) was 130 ng/mL.

As for `Cc1ccc(-c2cnc(Nc3cccc4c3CC(O)CC4)o2)cc1` (stereo unspecified), the pIC50 in [2] was 7.21.

On to `Cc1nc(Nc2cccc3c2C[C@@H](O)CC3)oc1-c1ccc(C(F)(F)F)cc1`, for which the bioavailability in data set [3] is 7%. Also, the Kp in data set [1] was 3. The compound further had a clearance in data set [9] of 73.3 mL/min/kg. Also, the Vd in data set [11] was determined as 12 L/kg. In data set [12], this compound had a half-life of 1.9 h. The Cmax (in general, the highest concentration seen after dosing) in data set [15] amounted to 20 ng/mL.

For `OC1CCc2c(cccc2Nc2ncc(-c3ccc(C(F)(F)F)cc3)o2)C1` (stereo unspecified), in [2], the negative-log IC50 (pIC50) is 6.92.

`OC1CCc2cccc(Nc3ncc(-c4ccc(C(F)(F)F)cc4)o3)c2C1` (stereo unspecified) returned a bioavailability in [3] of 5%. For the same compound, in data set [2], the negative logarithm of the IC50 (pIC50) was 8.08. The same compound had a clearance in [9] of 85 mL/min/kg. Also, the Vd in data set [11] stood at 5.4 L/kg. This compound gave a half-life in [12] of 0.7 h. Besides, the Cmax in data set [15] is 23 ng/mL.

`N#Cc1ccc(-c2nc(Nc3cccc4c3CC(O)CC4)oc2-c2ccc(C(F)(F)F)cc2)cc1` (stereo unspecified): in data set [1], the Kp came to 0.13. The negative-log IC50 (pIC50) in data set [2] is 8.70.

For the compound `Oc1ccc2cccc(Nc3ncc(-c4ccc(C(F)(F)F)cc4)o3)c2c1`, the negative-log IC50 (pIC50) in [2] is 8.30.

As to `CC(C)c1nc(Nc2cccc3c2CC(O)CC3)oc1-c1ccc(C(F)(F)F)cc1` (stereo unspecified), in [2], the negative logarithm of the IC50 (pIC50) is 6.94.

With `Cc1ccccc1-c1cnc(Nc2cccc3c2CC(O)CC3)o1` (stereo unspecified), in data set [2], the negative logarithm of the IC50 (pIC50) was 6.38.

As to `FC(F)(F)c1ccc(-c2cnc(Nc3cccc4[nH]ncc34)o2)cc1`, the pIC50 in data set [2] is 7.00.

Turning to `Cc1nc(Nc2cccc3c2CC(O)CC3)oc1-c1ccc(C(F)(F)F)cc1` (stereo unspecified), in [3], the bioavailability is 33%. In data set [1], the Kp is 3. In data set [9], this compound gave a clearance of 40 mL/min/kg. Further, the Vd in data set [11] stood at 10 L/kg. The compound also gave a half-life in data set [12] of 2.8 h. Besides, the Cmax in data set [15] came to 96 ng/mL.

For `OC1CCc2cccc(Nc3ncc(-c4ccc(N5CCCC5)cc4)o3)c2C1` (stereo unspecified), the pIC50 in data set [2] is 7.00.

As for `OC1CCc2cccc(Nc3ncc(Cc4ccccc4)o3)c2C1` (stereo unspecified), the pIC50 in data set [2] is 5.74.

For the compound `OC1CCc2cccc(Nc3nc(-c4ccc(F)cc4)c(-c4ccc(C(F)(F)F)cc4)o3)c2C1` (stereo unspecified), the Kp in [1] is 0.21. Moreover, the pIC50 in data set [2] is 8.89.

In the case of `NC1CCc2cccc(Nc3ncc(-c4ccc(C(F)(F)F)cc4)o3)c2C1` (stereo unspecified), the pIC50 in data set [2] is 6.49.

With `OC1CCc2cccc(Nc3nc(Br)c(-c4ccc(C(F)(F)F)cc4)o3)c2C1` (stereo unspecified), the negative logarithm of the IC50 (pIC50) in data set [2] is 8.05.

As to `CC1(O)CCc2cccc(Nc3ncc(-c4ccc(C(F)(F)F)cc4)o3)c2C1` (stereo unspecified), the negative-log IC50 (pIC50) in data set [2] is 6.08.
